HSF-1 act: HSF-1 activators, primary screen, NIH3T3-HGL cells, MG132 stress, luminescence, single point | NIH3T3-HGL HSF-1 luciferase reporter, 8 h; 100% = twice DMSO control signal | activation, % at 9 µM | 1.7% of 300,000 active | AID 504408, 2011;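 active means mean replicate activation of at least 50% with a set share of replicates each reaching 50%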;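 further: 0% = median of the neutral control wells and 100% = twice that signal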
T cruzi repl: inhibitors of intracellular T. cruzi growth, primary screen, luminescence, NIH3T3 host cells; T. cruzi beta-gal in NIH3T3, 90 h; inhibition, % (concentration not given with the values); 1.4% of 300,000 active;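 active means mean inhibition across valid replicates above about 55%, limit read from the data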;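 further: signal also drops with host cell toxicity which is not excluded here; 0% = plate median of DMSO wells and 100% = zero luminescence signal; higher percent means less beta-gal luminescence so fewer parasites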
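assay system = mouse NIH/3T3 fibroblasts infected with β-gal-expressing T. cruzi Tulahuen C4 | input = 5,000 NIH/3T3 host cells per well | buffer or medium = DMEM plus 2% FBS | timing = 3 h host attachment, then at least 90 h co-culture | measured by = GalScreen luminescence, 60 min | evaluation = luminescence reflecting intracellular parasite burden, expressed as percent inhibition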
Hsp70 activator: Hsp70 transcriptional activators, primary screen, cell-based, HeLa, Hsp70 promoter luciferase, luminescence, 10 µM; HeLa Hsp70 promoter luciferase reporter; scaled: vehicle 0, proteasome-inhibitor control 100%; activation, % at 10 µM; 0.04% of 200,000 active;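 active means activation above the mean across all tested compounds plus 3 SD, cutoff set per campaign, cut at about 5.5% in these data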;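 further: 100% = MG132 at 30 µM as the positive control and 0% = DMSO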
Lmaj promast: Leishmania major promastigote growth inhibition, primary screen; Leishmania major promastigotes, resazurin fluorescence viability; inhibition, % at 10 µM; 9% of 200,000 active; AID 1063, 2008; in the data active means inhibition above about 50%;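 further: promastigotes grown with compound for 44 hours at 28 °C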
HSF1 inhib: HSF1 inhibitors in luciferase reporter cells, primary screen, cell-based, NIH3T3, luminescence; activity change, negative = inhibition, % at 7.5 µM (by protocol); 0.77% of 300,000 active; NIH3T3-HGL HSE-luciferase, MG132-induced, luminescence 8 h; active compounds read low; AID 2098, 2009;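 active means more than half of replicate wells show activity change below -50%, luminescence cut by over half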;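 further: luciferase reports HSF-1 transcriptional activity via heat shock element; 0% = median of DMSO wells and -100% = zero luminescence signal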
Active calls of the source: *; ? = inconclusive; · = no result shown. This is one part of a sample in which hits are shown more often than they occur.

SMILES	HSF-1 act	T cruzi repl	Hsp70 activator	Lmaj promast	HSF1 inhib
Nc1nc(NC(=O)C(Cl)(Cl)Cl)nn1-c1ccccc1	-82	-10	0	17	-77*
O=C(NCCCN1CCOCC1)C(=O)NCc1ccco1	4	-2	0	10	-7
CCC(c1nnnn1C(C)(C)C)N(Cc1ccco1)Cc1cc2cccc(C)c2[nH]c1=O (configuration not stated)	66*	41	0	62*	49
CCN(CC)C(=O)CSc1nnc(-c2ccccn2)n1-c1ccccc1OC	-8	2	·	·	0
Cc1cccc(CS(=O)(=O)c2ncc(Cl)c(C(=O)Nc3nnc(C(C)C)s3)n2)c1	-78	-19	·	·	-73*
Clc1ccc(SCCCCN2CCOCC2)cc1	-14	15	0	97*	3
Cc1cc2n(n1)C(c1ccc3c(c1)OCO3)Nc1c(C)cccc1-2 (configuration not stated)	-5	8	0	99*	-7
Cc1ccc2cccc(OCC(=O)N3CC(C)CC(C)C3)c2n1 (configuration not stated)	21	2	0	-3	-2
O=C(NCc1ccc2c(c1)OCO2)C1CCN(c2ccc(S(=O)(=O)N3CCCC3)cc2)CC1	-11	23	0	97*	7
C/C(Cn1cnc([N+](=O)[O-])n1)=N\NC(=O)c1ccc(Br)cc1	3	41	0	-6	-8
Cc1cccc2c1NC(C)CC2C (configuration not stated)	-23	59*	0	-1	-10
COCC1CCN(Cc2nc(-c3ccc4c(c3)OCO4)no2)C1 (configuration not stated)	7	-5	0	34	9
COCCn1c(=O)[nH]c2cc(C(=O)N3CCN(c4cccc(C)c4C)CC3)ccc2c1=O	-1	-12	·	·	-4
O=C(c1nc2ccccn2c1CN1CCC(Cc2ccccc2)CC1)N1CCCC1	32	16	0	69*	-4
Cc1cc(S(=O)(=O)Nc2cc(C)c(O)c(C)c2)c(C)s1	-2	-1	0	100*	0
CCn1nc(C)c(CNC(=O)CC2C(=O)NCCN2CC(C)(C)C)c1C (configuration not stated)	-6	-4	0	-3	-8
COc1ccc(CC(=O)NC2CCCCCC2)c(OC)c1	3	-4	·	·	5
COc1cccc(-c2cc3nc(-c4ccccc4)cc(N4CCC5(CC4)OCCO5)n3n2)c1	-4	55*	0	63*	6
COc1ccccc1N1CCN(C(c2cc3cc(C)ccc3[nH]c2=O)c2nnnn2C2CCCC2)CC1 (configuration not stated)	2	-2	1	54*	-5
OCCC1CN(Cc2ccc(Oc3ncccn3)cc2)CCN1Cc1ccc(F)c(F)c1 (configuration not stated)	11	7	·	·	-3
COc1ccc(-c2csc(Nc3ncccc3C)n2)cc1	?	26	0	5	22
COc1cc(CNC2CCCCCCC2)ccc1OCC(N)=O	-5	-12	·	·	0
CC(=O)Nc1ccc(C(=O)OCC(=O)Nc2c(F)cccc2F)cc1	-1	?	·	·	-10
Cc1nn2c(N3CCN(C4CCCC4)CC3)cc(C(C)(C)C)nc2c1-c1ccccc1	4	-10	0	13	-5
N#CC1=CN(Cc2ccccc2)C=C(/C=N/Nc2ccccc2)C1	35	-14	0	98*	15
SMILES	HSF-1 act	T cruzi repl	Hsp70 activator	Lmaj promast	HSF1 inhib
Cc1ccc(C=Nc2ccccc2C(N)=O)o1	60*	-18	0	8	26
CN=C1S/C(=C\c2cc(C)n(-c3ccccc3F)c2C)C(=O)N1C	-83	4	0	62*	-82*
Cc1oc(-c2ccoc2)nc1CN(CC1CCC(=O)N1)C(C)C (configuration not stated)	72*	-21	0	-7	19
O=[N+]([O-])c1ccc(-c2csc(N3CCCCCC3)n2)cc1	40	8	·	·	13
Cc1[nH]c2ccccc2c1/C=C/c1nc2ccccc2c(=O)[nH]1	80*	30	·	·	30
O=C(NCc1cccnc1)c1cc(Sc2cccc(Cl)c2)nc2ccccc12	-7	15	0	68*	2
CC1CCCN(CCCN2C(=O)C3C(C(=O)Nc4ccc(Cl)cc4)C4C=CC3(O4)C2C(=O)NC2CCCCC2)C1 (configuration not stated)	18	15	·	·	2
Cc1nn(Cc2ccc(Cl)cc2)c(C)c1NC(=O)c1cc(C(C)C)on1	-5	-2	·	·	1
Cc1ccc(SCCC(=O)N2CCC(C)CC2)cc1	58*	0	0	1	20
COCCN(C(=O)CSc1nncn1-c1ccccc1)c1c(N)n(Cc2ccccc2)c(=O)[nH]c1=O	-10	-13	0	54*	0
COc1cccc(CNC(=O)c2ccc(Cl)c(NC3=NC4CS(=O)(=O)CC4S3)c2)c1 (configuration not stated)	9	19	·	·	3
Cc1cccc(C)c1NC(=O)CN(C)C(=O)Cc1cccc(C(F)(F)F)c1	-24	7	·	·	-21
CCN1C(=O)c2ccccc2S(=O)c2ccc(C(=O)N3CCCC3)cc21 (configuration not stated)	-88	4	0	-8	-85*
O=C1CSC(c2ccc(Cl)cc2)N1Nc1nc(N2CCOCC2)nc(N2CCOCC2)n1 (configuration not stated)	22	14	0	28	-1
CN(C)S(=O)(=O)c1ccc(N2CCCC2)c(C(=O)NC2CCC(O)CC2)c1 (configuration not stated)	-7	14	·	·	-1
COCCCNC(=O)CNC(=O)c1nn(-c2ccc(OC)cc2OC)c(=O)c2ccccc12	2	13	·	·	-6
COc1ccccc1-c1c(C)nn2c(N3CCCCCC3)cc(C)nc12	3	43	0	79*	11
O=C(NCCS(=O)(=O)N1CCN(c2ccccc2F)CC1)c1cccc(Br)c1	7	5	·	·	0
CC(C)/C=C1\CC/C(=C\c2cccnc2)C1=O	-2	56*	0	54*	2
COc1ccc2nc(SCC(=O)NC3CCCc4ccccc43)[nH]c2c1 (configuration not stated)	21	-12	0	75*	8
CN(C)c1cc[n+](CC(=O)c2ccc(-c3ccccc3)cc2)cc1	-8	56*	0	100*	-8
N#CCCCC#Cc1ccc2c(c1)COc1c3ccccc3nn1-2	-69	1	·	·	-64*
Cc1cccc(-n2ncc3c(N)ncnc32)c1	24	-2	0	-5	4
CCOC(=O)CNC(=O)Cc1ccc(Cl)cc1	2	-7	·	·	-3
Cc1ccc(-c2cc(-c3ccc(F)cc3)n[nH]2)c(O)c1	30	10	·	·	26
Cc1nc(C)n(CC(O)COc2ccc(C(=O)c3ccccc3)cc2)n1 (configuration not stated)	1	0	0	2	-1

Source: PubChem
